High-throughput results (PubChem)
Only some compounds are listed: those with a hit (about 3.5% of all), similar ones and a draw of the others.
MrgX1 antagonist: antagonists of human MrgX1 receptor, primary screen, HEK293 cells, Fluo-4 calcium flux. BAM8-22 antagonism; active compounds read low. B-score at 10 µM. 1.3% of 310,000 active. AID 588676, 2011;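 active = calcium-response B-score plate-corrected more than 3 library SD below zero, starting fluorescence within 5 deviations, no agonist response on first addition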;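 also: peak minus trough fluorescence over baseline after final BAM8-22 challenge near maximal dose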
Target sequence (Q96LB2 whole entry, looked up): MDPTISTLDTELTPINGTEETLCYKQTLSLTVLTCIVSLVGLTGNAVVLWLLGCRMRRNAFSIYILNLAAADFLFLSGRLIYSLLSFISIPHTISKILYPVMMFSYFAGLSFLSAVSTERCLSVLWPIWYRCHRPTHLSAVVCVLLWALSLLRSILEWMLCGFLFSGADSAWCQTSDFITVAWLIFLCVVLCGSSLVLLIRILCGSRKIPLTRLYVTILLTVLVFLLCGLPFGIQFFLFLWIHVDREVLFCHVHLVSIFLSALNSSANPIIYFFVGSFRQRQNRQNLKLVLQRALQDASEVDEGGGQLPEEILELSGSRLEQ
MrgX1 agonist: agonists of human MrgX1 receptor, primary screen, HEK293 cells, Fluo-4 calcium flux; 0.44% of 310,000 active; B-score at 10 µM; AID 588627, 2011; Fluo-4 calcium fluorescence, agonist mode; active compounds read high; Mas-related G-protein coupled receptor member X1 (Homo sapiens), Q96LB2;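 active = calcium response B-score plate-corrected fluorescence ratio at least 3 library SD, with starting fluorescence B-score inside 5 SD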
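Assay system: stable human MrgX1 HEK293 cell line. Quantity: 15,000 cells per well. Schedule: cells plated overnight, dye loaded 0.5 h 37 °C, 0.5 h room temperature. Detection: Fluo-4 NW calcium-flux fluorescence, kinetic read. Read-out basis: peak-minus-minimum fluorescence over baseline, converted to B scores. Control set: positive and negative control wells on each plate.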
RGS4 inh: RGS4 inhibitors, primary screen, cell-based, HEK293 M3R inducible RGS4, calcium flux; Regulator of G-protein signaling 4 (Homo sapiens), P49798; Fluo-4 calcium flux; active compounds read high; triggered by carbachol at its EC20; B-score at 10 µM; 0.45% of 310,000 active; AID 463165, 2010;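 active = B-score, a plate-corrected calcium signal, over three deviations above library mean, with baseline fluorescence within five deviations of library mean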;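 also: RGS4 expression induced by doxycycline in cells with stable M3 receptor; B-score is computed from the integrated fluorescence ratio over baseline after carbachol; higher B-score means a larger calcium signal and so more RGS4 inhibition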
Target sequence (P49798 whole entry, looked up): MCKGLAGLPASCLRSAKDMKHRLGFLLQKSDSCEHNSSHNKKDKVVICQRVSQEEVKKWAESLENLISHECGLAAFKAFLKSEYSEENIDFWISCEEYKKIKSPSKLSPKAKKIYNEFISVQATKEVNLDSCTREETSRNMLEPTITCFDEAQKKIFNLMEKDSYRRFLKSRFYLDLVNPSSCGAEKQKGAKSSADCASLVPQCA
RGS4 act: RGS4 potentiators or activators, primary screen, cell-based, HEK293 M3R inducible RGS4, calcium flux; carbachol calcium flux Fluo4; active compounds read low; B-score at 10 µM; 0.92% of 310,000 active; AID 463111, 2010;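 active = B-score of the integrated calcium signal more than 4 SD below the library mean, with starting fluorescence not abnormally high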;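 also: negative B-score means reduced calcium response which marks RGS4 activation or potentiation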
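Assay system: HEK293 FlpIn-TREx cells, stable M3R, doxycycline-inducible RGS4 / Probe or stimulus: carbachol, ECmax concentration / Times: overnight RGS4 induction, 30 min dye load 37 °C, 20 min compound RT / Signal: kinetic calcium fluorescence imaging with Fluo4-AM dye, 2 µM / Measure: Agonist-evoked peak-minus-minimum fluorescence over baseline, integrated ratio, B score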
MrgX1 PAM: positive allosteric modulators of MrgX1, primary screen, HEK293 cells, Fluo-4 calcium flux; Mas-related G-protein coupled receptor member X1 (Homo sapiens), Q96LB2; FDSS; active compounds read high; B-score at 10 µM; 0.63% of 310,000 active; AID 588675, 2011;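 active = plate-corrected calcium response at least 3 library SD above typical, normal starting fluorescence, not activating the receptor alone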;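 also: compound read alongside a low EC10 to EC30 dose of BAM8-22 agonist; peak minus trough fluorescence over baseline measured at the second addition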
RGS4 activ val: reduced carbachol calcium response, RGS4-induced M3R cells, confirmation, RGS4 activator project, cell-based, HEK293 M3R/RGS4 inducible, calcium flux, duplicate. shares compounds with RGS4 act. carbachol calcium flux Fluo4. inhibition, % at 10 µM. 89% of 1,100 active. AID 602282, 2012;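 active = inhibition above 3 SD of the buffer control wells, cut at about 41% in these data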;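 also: signal is the integrated peak-minus-minimum Fluo4 fluorescence over baseline ratio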
RGS4 act ctr: counter-screen for RGS4 activators: effect in non-induced cells. inhibition, % at 10 µM. AID 602283. 82% of 1,100 active. HEK293 M3R non-induced RGS4, Fluo4 calcium flux; after carbachol challenge at its EC90. shares compounds with RGS4 act;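 active = inhibition exceeding 3 SD of buffer-only control wells, cut at about 26% in these data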;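 also: percent drop in integrated peak-minus-baseline over baseline Fluo4 ratio after carbachol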
* marks the source's active call; other numbers are inactive results; i = inactive; / = no result given.

SMILES | MrgX1 antagonist | MrgX1 agonist | RGS4 inh | RGS4 act | MrgX1 PAM | RGS4 activ val | RGS4 act ctr
CCN(CC(=O)Nc1ccc2c(c1)OCCO2)C(=O)C1CC(=O)N(c2ccc(OC)cc2OC)C1 (configuration not stated) | i | i | i | i | i | / | /
COc1ccc(-c2cc(-c3nnc(COC(=O)c4ccc(O)cc4)o3)c3ccccc3n2)cc1OC | i | i | i | -7.7* | i | 62* | 0
CCOC(=O)c1c(NC(=O)CSc2nnnn2-c2ccc3c(c2)OCCO3)sc(C)c1C | i | i | i | -9.5* | i | 84* | 32*
Cc1[nH]n(-c2ccccc2)c(=O)c1C=Nc1ccc(S(N)(=O)=O)cc1 | i | i | i | i | i | / | /
COc1ccccc1C(=O)Nc1nnc(S(=O)(=O)N(C)Cc2ccccc2)s1 | i | i | i | -8.9* | i | 89* | 52*
CCC1Oc2ccccc2C(=O)N(CC(=O)c2ccc3c(c2)OCCO3)C1=O (configuration not stated) | i | i | i | -8.1* | i | 72* | 84*
CCCCn1c(N)c(N(CC)C(=O)c2cccc(S(=O)(=O)N3CCN(C)CC3)c2)c(=O)[nH]c1=O | i | i | i | i | i | / | /
CCCCCCCNC(=O)CN1C(=O)CSc2ccc(S(=O)(=O)N3CCOCC3)cc21 | i | i | i | i | i | / | /
COC(=O)c1cc2ccsc2n1Cc1nc(-c2ccc(OC)cc2)oc1C | i | i | i | -11* | i | 92* | 79*
O=C(OCc1nnn(Cc2ccccc2)c1-c1c(COC(=O)c2ccccc2)nnn1Cc1ccccc1)c1ccccc1 | i | i | / | / | i | / | /
Cc1cccc(NC(=O)C(=O)C2C(=O)Nc3ccccc32)c1 (configuration not stated) | i | i | i | i | i | / | /
CCOc1cc2[nH]c(=S)n(CCCC(=O)NCc3ccccn3)c(=O)c2cc1OCC | i | i | i | i | i | / | /
CCOC(=O)C(=CNc1cc(Cl)c(-c2ccco2)c(Cl)c1)C(=O)OCC | i | i | i | -7.8* | i | 82* | 84*
S=C(NCc1ccco1)N1CCN(C(c2ccccc2)c2ccccc2)CC1 | i | i | i | -9.8* | i | 66* | 0
CCN1CCN(Cc2cccc(Oc3ccc(Cl)cc3)c2)CC1 | i | i | i | -9.4* | i | 92* | 61*
COc1ccccc1NC(=O)NC1CCS(=O)(=O)C1 (configuration not stated) | i | i | i | i | i | / | /
CCOC(CNC(=O)c1ccc2c(c1)ncn2-c1ccc(F)c(F)c1)OCC | i | i | i | i | i | / | /
C(#CCN1CCCC1)CC(c1ccccc1)c1ccccc1 | i | i | i | -13* | i | 92* | 93*
CC(C)C1Oc2ccccc2C(=O)N(CC(=O)c2ccc3c(c2)OCCO3)C1=O (configuration not stated) | i | i | i | -7.8* | i | 0 | 0
CC(C)(C)c1[nH]nc2c1C(c1cccnc1)C(C#N)=C(N)O2 (configuration not stated) | i | i | i | i | i | / | /
O=c1[nH]c2ccccc2cc1CN(Cc1cccnc1)S(=O)(=O)c1ccc(Cl)cc1 | i | i | i | -7.8* | 7.3* | 73* | 30*
O=C(CCN1CCOCC1)N1c2ccccc2Sc2ccc(Cl)cc21 | i | i | i | -8.9* | i | 92* | 90*
CC(=O)Nc1ccc(S(=O)(=O)N2CCC(C(=O)O)(c3ccccc3)CC2)cc1 | i | i | i | i | i | / | /
O=C(O)c1ccc(CS(=O)(=O)c2ccc(Br)cc2)cc1 | i | i | i | i | i | / | /
CCCCN(CC)CCNC(=O)c1cc2c(-c3ccc(Cl)cc3)nn(C)c2s1 | i | i | i | -8.9* | i | 72* | 57*
SMILES | MrgX1 antagonist | MrgX1 agonist | RGS4 inh | RGS4 act | MrgX1 PAM | RGS4 activ val | RGS4 act ctr
Cc1ccc(C(=O)/C=C/N(C)C)o1 | i | i | i | i | i | / | /
Cc1cc(C)c2nc(NNC(=O)c3ccc(S(=O)(=O)N4CCCC(C)C4)cc3)sc2c1 (configuration not stated) | i | i | i | i | i | / | /
Cc1ccc2c(cnn2C(=O)CCCC(=O)NC(C)c2ccccc2)c1 (configuration not stated) | i | i | i | i | i | / | /
CC(C)(C)c1ccc(OCC(=O)NCCN2CCOCC2)cc1 | i | i | i | i | i | / | /
c1ccc(CNc2nc(-c3cccnc3)nc3ccccc23)cc1 | i | i | i | -8.4* | i | 84* | 37*
CCCC(=O)Nc1nnc(SCC(=O)NC2CC2)s1 | i | i | i | i | i | / | /
COc1ccc(/C=C/C(=O)Oc2cccc(/C=N/NC(=O)c3cccc(F)c3)c2)cc1 | i | i | i | i | i | / | /
CCc1ccc(N2CC(C(=O)Nc3ccc(S(=O)(=O)N4CCOCC4)cc3)CC2=O)cc1 (configuration not stated) | i | i | i | i | i | / | /
COc1cc(C(=S)N2CCCC2)cc(OC)c1O | i | i | i | i | i | / | /
CCN(CC(=O)Nc1ccc2c(c1)OCCO2)C(=O)/C=C/c1ccccc1 | i | i | i | i | i | / | /
C[n+]1cccc2ccc3c(c21)OC(N)=C(C#N)C3c1ccccc1 (configuration not stated) | i | i | i | -12* | i | 76* | 84*
CCOC(=O)c1ccccc1NC(=S)N1CCN(C(=O)c2ccco2)CC1 | i | i | i | i | i | / | /
O=C(Nc1ccc(Oc2ccccc2)nc1)C1CCCCN1Cc1ccc(O)cc1 (configuration not stated) | i | i | i | -8.2* | i | 74* | 28*
O=C(Cn1nnc2ccccc2c1=O)NCCc1ccc(F)cc1 | -5* | i | i | i | i | / | /
COc1ccc(-c2csc3ncnc(N4CCN(c5ccccc5)CC4)c23)cc1 | i | i | i | -8.3* | i | 88* | 84*
O=C(NC1CCCCC1)C(c1ccccc1F)N(C(=O)c1csnn1)C1CCCC1 (configuration not stated) | i | i | i | i | i | / | /
